Key:
[1] = target: Muscarinic acetylcholine receptor M3 (Homo sapiens, UniProt P20309); assay: Displacement of [3H]NMS from recombinant human M3 receptor expressed in CHO-K1 cells after 16 hrs by SPA method; assay type: cell-based
In short: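 Nonspecific binding defined with atropine 1 µM; eight total-binding replicates per plate. Incubated at room temperature at least 16 h to equilibrium before counting; n ≥ 2.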

[2] = Plasma protein binding in human; assay type: ADME, cell-free; settings: for fraction unbound: read-out: PPB (converted)
[3] = Intrinsic clearance in human liver microsomes; assay type: ADME; settings: read-out: CLH
[4] = target: Muscarinic acetylcholine receptor M3 (Cavia porcellus, UniProt Q8VH26); assay: Antagonist activity at M3 receptor in Dunkin-Hartley guinea pig trachea assessed as inhibition of methacholine-induced airway smooth muscle contraction after 1 to 4 hrs; settings: read-out: pA2 (converted)
Chain of Muscarinic acetylcholine receptor M3 (Cavia porcellus, UniProt Q8VH26) (Q8VH26 whole entry): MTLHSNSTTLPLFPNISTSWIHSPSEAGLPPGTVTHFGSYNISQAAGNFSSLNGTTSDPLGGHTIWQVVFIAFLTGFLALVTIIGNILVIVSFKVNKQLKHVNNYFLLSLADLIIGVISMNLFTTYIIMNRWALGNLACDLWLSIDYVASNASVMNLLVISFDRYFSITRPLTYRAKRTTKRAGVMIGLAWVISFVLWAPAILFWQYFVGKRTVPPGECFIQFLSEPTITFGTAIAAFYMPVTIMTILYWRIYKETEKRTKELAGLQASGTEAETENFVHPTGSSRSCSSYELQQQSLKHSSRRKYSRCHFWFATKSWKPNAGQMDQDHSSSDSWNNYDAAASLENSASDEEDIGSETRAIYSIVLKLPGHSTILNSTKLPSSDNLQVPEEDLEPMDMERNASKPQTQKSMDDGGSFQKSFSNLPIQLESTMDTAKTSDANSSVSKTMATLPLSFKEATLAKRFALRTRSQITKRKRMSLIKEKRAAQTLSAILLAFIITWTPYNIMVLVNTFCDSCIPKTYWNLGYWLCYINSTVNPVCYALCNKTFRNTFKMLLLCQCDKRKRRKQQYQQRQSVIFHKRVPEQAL
In short: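 Isolated guinea pig tracheal rings equilibrated 1 h, re-tensioned to 1 g, primed with methacholine, then a cumulative methacholine curve (3 × 10^-9 to 3 × 10^-5 M). Vehicle or compound equilibrated 1 or 4 h before a second curve (3 × 10^-9 to 1 × 10^-3 M final). Isometric force as % of curve-1 maximum. pA2 calculated from vehicle and test A50 values; n = 2.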

Chain of Muscarinic acetylcholine receptor M3 (Homo sapiens, UniProt P20309) (P20309 whole entry): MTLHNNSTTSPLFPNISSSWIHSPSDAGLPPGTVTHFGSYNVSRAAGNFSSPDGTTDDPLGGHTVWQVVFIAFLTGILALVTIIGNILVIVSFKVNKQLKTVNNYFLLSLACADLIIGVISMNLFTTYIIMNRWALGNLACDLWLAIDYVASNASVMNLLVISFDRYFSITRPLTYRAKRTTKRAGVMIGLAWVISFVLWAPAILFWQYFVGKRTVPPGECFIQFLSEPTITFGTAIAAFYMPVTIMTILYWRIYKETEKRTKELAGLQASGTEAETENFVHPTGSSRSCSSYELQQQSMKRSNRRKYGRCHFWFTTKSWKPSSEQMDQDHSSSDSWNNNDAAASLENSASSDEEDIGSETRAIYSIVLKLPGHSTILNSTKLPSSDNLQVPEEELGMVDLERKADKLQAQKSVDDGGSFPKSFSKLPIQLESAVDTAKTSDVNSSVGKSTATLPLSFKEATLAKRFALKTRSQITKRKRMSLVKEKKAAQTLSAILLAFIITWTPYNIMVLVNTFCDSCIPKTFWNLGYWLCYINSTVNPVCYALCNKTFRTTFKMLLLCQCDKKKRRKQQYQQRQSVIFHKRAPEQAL

| Structure (SMILES) | IC50 [1] | fraction unbound [2] | microsomal CLint [3] | Kb [4] | PPB [2] |
| --- | --- | --- | --- | --- | --- |
| O=C(C[N+]12CCC(CC1)[C@@H](OC(=O)C1(C3=CC=CC3)CCCCCC1)C2)Nc1nncs1 | 7.94 nM | 0.06 | 39 µL/min/mg |  |  |
| O=C(O[C@H]1C[N+]2(Cc3ccc(F)c(F)c3)CCC1CC2)C1(C2=CC=CC2)CCCCCC1 | 39.8 nM |  | 55 µL/min/mg |  |  |
| O=C(O[C@H]1C[N+]2(Cc3csc(-c4ccccc4)n3)CCC1CC2)C1(C2=CC=CC2)CCCCCC1 | 25.1 nM |  | 133 µL/min/mg |  |  |
| O=C(C[N+]12CCC(CC1)[C@@H](OC(=O)C1(C3=CC=CC3)CCCCCC1)C2)NCCCNC(=O)c1ccccn1 | 6.31 nM | 0.026 | 101 µL/min/mg |  |  |
| O=C(C[N+]12CCC(CC1)[C@@H](OC(=O)C1(C3=CC=CC3)CCCCCC1)C2)Nc1ccccc1 | 0.251 nM | 0.006 | 27 µL/min/mg |  |  |
| O=C(C[N+]12CCC(CC1)[C@@H](OC(=O)C1(C3=CC=CC3)CCCCCC1)C2)N1CCOCC1 | 100 nM |  | 15 µL/min/mg |  |  |
| Cc1cnc(NC(=O)C[N+]23CCC(CC2)[C@@H](OC(=O)C2(C4=CC=CC4)CCCCCC2)C3)cn1 | 0.794 nM | 0.04 | 27 µL/min/mg |  |  |
| Cc1ccc(CCC[N+]23CCC(CC2)[C@@H](OC(=O)C2(C4=CC=CC4)CCCCCC2)C3)c(C)n1 | 1 nM | 0.04 | 50 µL/min/mg |  |  |
| Cc1ccnc(NC(=O)C[N+]23CCC(CC2)[C@@H](OC(=O)C2(C4=CC=CC4)CCCCCC2)C3)c1 | 0.794 nM | 0.018 | 30 µL/min/mg |  |  |
| O=C(C[N+]12CCC(CC1)[C@@H](OC(=O)C1(C3=CC=CC3)CCCCCC1)C2)Nc1ccc(C(F)(F)F)nn1 | 2.51 nM |  |  |  |  |
| O=C(C[N+]12CCC(CC1)[C@@H](OC(=O)C1(C3=CC=CC3)CCCCCC1)C2)Nc1ncccc1F | 0.251 nM | 0.06 | 49 µL/min/mg |  |  |
| O=C(C[N+]12CCC(CC1)[C@@H](OC(=O)C1(C3=CC=CC3)CCCCCC1)C2)Nc1cncc(Cl)n1 | 0.1 nM | 0.015 | 51 µL/min/mg | 0.501 nM |  |
| Cc1ccc(NC(=O)C[N+]23CCC(CC2)[C@@H](OC(=O)C2(C4=CC=CC4)CCCCCC2)C3)cn1 | 0.794 nM |  |  |  |  |
| O=C(C[N+]12CCC(CC1)[C@@H](OC(=O)C1(C3=CC=CC3)CCCCCC1)C2)Nc1ccc(F)cn1 | 0.631 nM | 0.024 |  |  |  |
| O=C(O[C@H]1C[N+]2(CCCOc3ccccc3)CCC1CC2)C(O)(c1cccs1)c1cccs1.[Br-] [ACLIDINIUM BROMIDE] |  |  | > 145 µL/min/mg |  | ND(Unstable) |
| O=C(O[C@H]1C[N+]2(Cc3ccn(-c4ccccc4)n3)CCC1CC2)C1(C2=CC=CC2)CCCCCC1 | 0.398 nM |  | 103 µL/min/mg |  |  |
| O=C(O[C@H]1C[N+]2(CCOCc3ccccc3)CCC1CC2)C1(C2=CC=CC2)CCCCCC1 | 0.126 nM | 0.03 | 120 µL/min/mg | 3.98 nM |  |
| O=C(O[C@H]1C[N+]2(CCc3cccc(Cl)c3)CCC1CC2)C1(C2=CC=CC2)CCCCCC1 | < 0.0398 nM | 0.005 | 72 µL/min/mg | 0.251 nM |  |
| O=C(C[N+]12CCC(CC1)[C@@H](OC(=O)C1(C3=CC=CC3)CCCCCC1)C2)Nc1ncns1 | 0.398 nM |  | 25 µL/min/mg |  |  |
| N#Cc1ccc(CC[N+]23CCC(CC2)[C@@H](OC(=O)C2(C4=CC=CC4)CCCCCC2)C3)cc1 | 3.16 nM |  | 49 µL/min/mg |  |  |
| C[N+]12CCC(CC1)[C@@H](OC(=O)C1(C3=CC=CC3)CCCCCC1)C2 | 2.51 nM | 0.27 | 34 µL/min/mg |  |  |
| Cn1ccc(CCC[N+]23CCC(CC2)[C@@H](OC(=O)C2(C4=CC=CC4)CCCCCC2)C3)n1 | 0.501 nM | 0.06 | 63 µL/min/mg |  |  |

| Structure (SMILES) | IC50 [1] | fraction unbound [2] | microsomal CLint [3] | Kb [4] | PPB [2] |
| --- | --- | --- | --- | --- | --- |
| O=C(O[C@H]1C[N+]2(Cc3ccccc3)CCC1CC2)C1(C2=CC=CC2)CCCCCC1 | 39.8 nM |  | 68 µL/min/mg |  |  |
| C[N+]1(C)CCC(OC(=O)C2(c3ccccc3)CCCCCC2)CC1 | 0.251 nM | 0.27 | 20 µL/min/mg |  |  |
| O=C(C[N+]12CCC(CC1)[C@@H](OC(=O)C1(C3=CC=CC3)CCCCCC1)C2)Nc1ccc(C(F)(F)F)nc1 | 0.251 nM |  | 5 µL/min/mg |  |  |
| CC(C)(C)c1cc(NC(=O)C[N+]23CCC(CC2)[C@@H](OC(=O)C2(C4=CC=CC4)CCCCCC2)C3)no1 | 10 nM |  |  |  |  |
| O=C(C[N+]12CCC(CC1)[C@@H](OC(=O)C1(C3=CC=CC3)CCCCCC1)C2)Nc1cc[nH]n1 | 0.1 nM | 0.05 | 37 µL/min/mg |  |  |
| O=C(O[C@H]1C[N+]2(CCc3ccccc3)CCC1CC2)C1(C2=CC=CC2)CCCCCC1 | 0.0794 nM | 0.007 | 105 µL/min/mg | 0.316 nM |  |
| O=C(O[C@H]1C[N+]2(CCOc3ccccc3)CCC1CC2)C1(C2=CC=CC2)CCCCCC1 | 0.158 nM | 0.04 | 106 µL/min/mg | 0.398 nM |  |
| O=C(C[N+]12CCC(CC1)[C@@H](OC(=O)C1(C3=CC=CC3)CCCCCC1)C2)Nc1cccnc1 | 0.2 nM | 0.04 | 40 µL/min/mg |  |  |
| Cc1cncc(NC(=O)C[N+]23CCC(CC2)[C@@H](OC(=O)C2(C4=CC=CC4)CCCCCC2)C3)n1 | 0.631 nM |  | 27 µL/min/mg |  |  |
| Cc1cc(NC(=O)C[N+]23CCC(CC2)[C@@H](OC(=O)C2(C4=CC=CC4)CCCCCC2)C3)ncn1 | 1 nM | 0.2 | 26 µL/min/mg |  |  |
| O=C(C[N+]12CCC(CC1)[C@@H](OC(=O)C1(C3=CC=CC3)CCCCCC1)C2)Nc1cncnc1 | 0.631 nM |  | 32 µL/min/mg |  |  |
| O=C(C[N+]12CCC(CC1)[C@@H](OC(=O)C1(C3=CC=CC3)CCCCCC1)C2)Nc1ccncn1 | 0.158 nM | 0.11 |  |  |  |
| O=C(C[N+]12CCC(CC1)[C@@H](OC(=O)C1(C3=CC=CC3)CCCCCC1)C2)Nc1ncco1 | 12.6 nM | 0.15 | 66 µL/min/mg |  |  |
| Cc1ccc(NC(=O)C[N+]23CCC(CC2)[C@@H](OC(=O)C2(C4=CC=CC4)CCCCCC2)C3)nc1 | 0.501 nM | 0.019 | 51 µL/min/mg |  |  |
| O=C(C[N+]12CCC(CC1)[C@H](OC(=O)C1(C3=CC=CC3)CCCCCC1)C2)Nc1ccccn1 | 31.6 nM |  |  |  |  |
| O=C(C[N+]12CCC(CC1)[C@@H](OC(=O)C1(C3=CC=CC3)CCCCCC1)C2)NCCNC(=O)c1cnccn1 | 3.16 nM |  | 74 µL/min/mg |  |  |
| O=C(C[N+]12CCC(CC1)[C@@H](OC(=O)C1(C3=CC=CC3)CCCCCC1)C2)Nc1cccc(C(F)(F)F)n1 | 2.51 nM | 0.004 |  |  |  |
| Cc1ccc(CC[N+]23CCC(CC2)[C@@H](OC(=O)C2(C4=CC=CC4)CCCCCC2)C3)s1 | 0.0631 nM | 0.01 | 130 µL/min/mg | 0.316 nM |  |
| O=C(C[N+]12CCC(CC1)[C@@H](OC(=O)C1(C3=CC=CC3)CCCCCC1)C2)Nc1ccncc1 | 2.51 nM | 0.05 | 39 µL/min/mg |  |  |
| Cc1nccc(NC(=O)C[N+]23CCC(CC2)[C@@H](OC(=O)C2(C4=CC=CC4)CCCCCC2)C3)n1 | 0.398 nM |  |  |  |  |
| Cc1ccc(NC(=O)C[N+]23CCC(CC2)[C@@H](OC(=O)C2(C4=CC=CC4)CCCCCC2)C3)nn1 | 0.794 nM | 0.1 | 16 µL/min/mg |  |  |
| COc1cccc(C[N+]23CCC(CC2)[C@@H](OC(=O)C2(C4=CC=CC4)CCCCCC2)C3)c1 | 3.16 nM |  |  |  |  |

— ChEMBL document CHEMBL3085673, “The design of a novel series of muscarinic receptor antagonists leading to AZD8683, a potential inhaled treatment for COPD” (Bioorg Med Chem Lett, 2013)
